Screens as filed in PubChem BioAssay.
Only some compounds are listed: those with a hit (about 2.8% of all), similar ones and a draw of the others.
dFosB act = enhances mouse delta FosB homodimer DNA binding; P13346; purified delta FosB, TAMRA-CDK5 oligo fluorescence polarization; percent of positive-control signal above neutral wells; activation, % at 25 µM; actives 0.99% (n = 340,000);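 active = mean activation above about 17%, with every replicate also reaching it, limit read from the data, passing the limit was not always enough; inconclusive = only one of the two conditions met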
Target sequence (P13346 whole entry, looked up): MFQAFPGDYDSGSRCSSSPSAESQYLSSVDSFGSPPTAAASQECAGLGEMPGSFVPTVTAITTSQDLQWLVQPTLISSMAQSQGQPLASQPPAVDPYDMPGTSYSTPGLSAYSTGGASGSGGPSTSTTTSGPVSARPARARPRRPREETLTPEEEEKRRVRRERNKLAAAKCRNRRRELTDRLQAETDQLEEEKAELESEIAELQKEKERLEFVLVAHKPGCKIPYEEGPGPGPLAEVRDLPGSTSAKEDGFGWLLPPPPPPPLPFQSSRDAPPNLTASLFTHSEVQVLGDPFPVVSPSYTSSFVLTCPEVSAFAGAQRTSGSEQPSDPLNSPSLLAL
SR-BI DiI-HDL act = activators of SR-BI mediated HDL lipid uptake. CHO ldlA[mSR-BI] cells, DiI-HDL uptake fluorescence, 3 h; 100 = double the neutral-control signal. activation, % at 12.5 µM. actives 0.096% (n = 320,000). AID 504775;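 active = mean replicate activation of at least 60% and every replicate at or above 60%; inconclusive = mean or all-replicate condition met, but not both; inactive = mean below 60% and not all replicates reaching 60%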;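 also: 0% = median plate neutral-control signal and 100% = twice that signal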
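Test system: SR-BI-overexpressing, LDLR-lacking CHO cells; Medium: Ham's F12 with 0.5% BSA, HEPES 25 mM, pH 7.4; Schedule: 3 h, 37 °C; Technique: bottom-read fluorescence, 550/595 nm.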
SR-BI HDL uptake = inhibitors of mouse SR-BI mediated HDL lipid uptake; Q61009; ldlA[mSR-BI] CHO cells, DiI-HDL uptake fluorescence, 3 h; inhibition, % at 12.5 µM; actives 0.96% (n = 320,000); AID 488896;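 active = mean replicate inhibition of at least 70% and a set share of replicates each scoring 70 or more; inconclusive = meets just one of the two criteria; inactive = fails both criteria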;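 also: 0% = median of neutral control wells and 100% = median of positive control wells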
CAL PDZ FP-1 = blocks peptide binding to human CAL PDZ domain | Q9HD26 | purified CAL PDZ, TMR-peptide fluorescence polarization, 1 h | inhibition, % at 20 µM | actives 0.02% (n = 330,000);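 active = highest replicate inhibition of at least 40%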;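 also: plate controls were DMSO neutral control wells for no effect and unlabeled competitor peptide control wells for full effect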
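Control set: unlabelled peptide and DMSO controls / Material: purified CerCALP PDZ construct / Timing: 1 h incubation at room temperature before polarization reading / Doses: 20 µM, one dose / Detection: fluorescence polarization (mP)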
CAL PDZ FP-2 = blocks peptide binding to the human CAL PDZ domain; Q9HD26; purified CAL PDZ, TMR-peptide fluorescence polarization, 1 h; inhibition, % at 24.9 µM; actives 0.92% (n = 300,000); AID 602252;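 active = mean inhibition of at least 30% with at least half of replicates also reaching 30%; inconclusive = no clear call, values can overlap the other calls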;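 also: 0% = DMSO neutral control and 100% = excess unlabeled competitor peptide PRC23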
Numbers without * were called inactive; ? = inconclusive; nt = not tested or not shown; + = active, no number.

SMILES | dFosB act | SR-BI DiI-HDL act | SR-BI HDL uptake | CAL PDZ FP-1 | CAL PDZ FP-2
COc1ccc(NC(=O)c2cccc(S(=O)(=O)N3CCCC3)c2)cc1OC | -1 | -69 | 69 | 0 | 77*
N=c1ccn2c(n1)O[C@H]1[C@@H](CO)[C@H](O)O[C@H]12 | -3 | 7 | -7 | 1 | -3
Cc1cc(C)nc(N/N=C/c2ccccc2)n1 | -6 | 13 | -13 | -2 | nt
O=C(O)CC1(CC(=O)Nc2ccc3c(c2)OCCCO3)CCCCC1 | 3 | -2 | 2 | 0 | -1
OC(CNc1ccnc2cc(Cl)ccc12)CNC1CCCCC1 (centres undefined) | 26* | 0 | 0 | -4 | -3
CCOC(=O)C1CCN(c2c(NCCC(C)C)c(=O)c2=O)CC1 | -4 | 5 | -5 | 0 | -2
COc1ccc(C(=O)Nc2ccc(S(=O)(=O)N3CCCCC3)cc2)cc1OC | -12 | -5 | 5 | -3 | -5
Nc1c(N(CCC2=CCCCC2)C(=O)CCCOc2ccccc2)c(=O)[nH]c(=O)n1Cc1ccccc1 | 7 | -2 | 2 | -1 | 49*
COc1cc(COCC(O)CN2CCOCC2)cc(OC)c1OC (centres undefined) | 6 | 53 | -53 | 0 | 56*
O=C(CSc1nnc(COc2ccc(Cl)cc2)o1)N1CCCC1 | -14 | 21 | -21 | -1 | nt
O=C(C=C1CCN(c2ncc(C(F)(F)F)cc2Cl)CC1)NNC(=O)Nc1ccccc1 | 0 | 21 | -21 | -1 | 2
COC(=O)c1ccc(CSc2nnc3nc(C)cc(C)n23)cc1 | -7 | 2 | -2 | -1 | 33*
CCN(CC)c1ccc(NC(=S)NCC2CCCO2)cc1 (centres undefined) | -6 | -4 | 4 | 0 | nt
CSc1cccc(NC(=O)c2cccc3cccnc23)c1 | 1 | -25 | 25 | -4 | -2
O=C(Nc1ccccc1Oc1cccnc1)C1CCCN(C/C=C/c2ccccc2)C1 (centres undefined) | -6 | 21 | -21 | -4 | -1
CC1CCCN(Cc2csc(N)n2)C1 (centres undefined) | -2 | nt | nt | -1 | 2
NC(=O)c1nsc(C(=O)N(c2ccc3c(c2)OCO3)C(C(=O)NCC2CCCO2)c2ccc(F)cc2)c1N (centres undefined) | -9 | nt | nt | -1 | nt
CC1CCc2c(sc3nc(CSc4nnnn4C)[nH]c(=O)c23)C1 (centres undefined) | -10 | -5 | 5 | -2 | 60*
Cc1ccc(-c2nc(N)sc2-c2ccc(C)cc2)cc1 | -10 | -73 | 73* | 0 | 0
CCN(CC)CCNC(=O)CCc1nnc2ccc(N3CCC(C)CC3)nn12 | 2 | 23 | -23 | 0 | 6
COc1cccc(CN2CCNC(=O)C2CC(=O)NC2CCCCCCC2)c1 (centres undefined) | -5 | 1 | -1 | -2 | 9
CC(Oc1ccc2ccc(=O)oc2c1)C(=O)NCCCn1ccnc1 (centres undefined) | 1 | 16 | -16 | -1 | 0
Cn1nccc1C(=O)N/N=C/c1c(O)ccc2ccccc12 | -10 | -105 | 105* | -4 | -2
Cc1c(NC(=O)c2cc(-c3ccccc3)nc3ccccc23)c(=O)n(-c2ccccc2)n1C | -14 | -77 | 77* | -1 | nt
CCOC(=O)[C@H]1[C@H]2COc3cc(OC)ccc3[C@@H]2N2C(=O)N(c3cccc(Cl)c3)C(=O)[C@@]12C | 6 | -5 | 5 | 0 | 1
SMILES | dFosB act | SR-BI DiI-HDL act | SR-BI HDL uptake | CAL PDZ FP-1 | CAL PDZ FP-2
O=C(NNC(=O)c1cc(-c2ccc(Cl)c(Cl)c2)nc2ccccc12)Nc1ccccc1 | 5 | -30 | 30 | -1 | 4
CCC[C@@H](CN1CCC[C@H]1CN1C(N)=NC[C@H]1CC(C)C)N1C[C@@H](Cc2ccccc2)N(CCc2ccc(Cl)c(Cl)c2)C1=N | 3 | -12 | 12 | -5 | -2
Cc1cccc(C(=O)Oc2ccccc2/C=N/NC(=O)c2ccc(NC(=O)C(C)(C)C)cc2)c1 | -2 | -87 | 87* | -6 | -4
COc1ccc(C(=O)CSC2=C(C#N)C3(CCCCC3)C(C#N)=C(N)N2)cc1 | -1 | -72 | 72* | -1 | nt
NC(=S)NN=C1C2CC3CC(C2)CC1C3 | -1 | -79 | 79* | -1 | nt
Cc1c(Cl)cccc1NC(=S)N(CCN(C)C)C(C)c1ccccn1 (centres undefined) | -4 | -3 | 3 | 0 | 81*
O=C(Nc1ccc(N2CCOCC2)cc1)c1cccc(S(=O)(=O)N2CCCC2)c1 | -8 | -56 | 56 | -2 | -1
Cc1c(C(=O)Nc2ccc(S(=O)(=O)N(C)C3CCN(C)CC3)cc2)oc2c(Cl)cccc12 | -44 | -47 | 47 | -5 | -6
COc1ccccc1CNC(=O)CN1C(=O)c2cccc(N)c2C1=O | 8 | 6 | -6 | -3 | -6
Cc1ccc(NS(=O)(=O)c2cccc(C(=O)N/N=C/c3c(C)nn(-c4ccccc4)c3N3CCCC3)c2)c(C)c1 | -5 | -74 | 74* | -1 | 2
CCOc1ccc(N(CC(=O)Nc2c(C)n(C)n(-c3ccccc3)c2=O)S(=O)(=O)c2ccc(F)cc2)cc1 | -2 | -4 | 4 | 1 | -1
CC(C)n1cc(/C=N/Nc2ccc(C(=O)O)cc2)c2ccccc21 | -4 | 21 | -21 | 0 | 71*
CC(C)CNC(=O)C(=O)NC1CCCC1 | -3 | ? | -64 | -5 | -2
COc1ccccc1OCC(=O)N1CCCC(Nc2ccc(F)c(F)c2)C1 (centres undefined) | -4 | 13 | -13 | -1 | +
COc1ccc(-c2noc(Cn3cc(S(=O)(=O)N4CCCC4)ccc3=O)n2)cc1 | -11 | 3 | -3 | -1 | nt
Cc1ccc(-c2nnc(Oc3ccc(NC(=O)c4ccccc4)cc3)c3ccccc23)cc1 | 4 | 169* | -169 | 0 | -5
COc1cc(NC(=O)c2ccccc2[N+](=O)[O-])ccc1NC(=O)c1cc2ccccc2o1 | 0 | -77 | 77* | -2 | -6
COCCNC(=O)c1cc(OC)c(OC)cc1[N+](=O)[O-] | -5 | 14 | -14 | -2 | -3
COc1ccc2ccccc2c1/C=N/NC(=O)c1nnn(-c2nonc2N)c1C(C)C | 9 | -77 | 77* | 0 | -4
Cc1ccc(NC(=O)CN(C)C(=O)c2ccc3[nH]c4c(c3c2)CC(C)CC4)cc1 (centres undefined) | -4 | -14 | 14 | 0 | 74*
C=CCOc1ccc2cccc(/C=N/NC(=O)c3cc4cc([N+](=O)[O-])ccc4s3)c2c1 | -11 | -77 | 77* | 0 | -4
CCCCOc1ccc(C(=O)Nc2cccc(-n3cnnn3)c2)cc1OC | -2 | -75 | 75* | -2 | -1
CCCCCCCCCCCCCCCC[n+]1ccccc1 | -148 | -1 | 1 | 0 | -1
CC(C)(C)C(=O)NNC(=O)C1CC1(c1ccccc1)c1ccccc1 (centres undefined) | 3 | 2 | -2 | 1 | 35*
CC(=O)Nc1ccc(C(=O)N/N=C/c2cc(Br)cc(Br)c2O)cc1 | 97* | -135 | 135* | -1 | -5
COc1ccc(CC(=O)Nc2ccc(/C(C)=N/NC(=O)c3ccc(OC)cc3OC)cc2)cc1 | 5 | -74 | 74* | -3 | -2
CCN(CC)c1ccc(/C=C/c2cc(-c3ccccc3)c3ccccc3n2)cc1 | 1 | -52 | 52 | 0 | -4
CN(Cc1ccccc1)C(=O)c1ccc(NC(=O)Cc2ccc(NC(=O)C3CCCN(C(=O)CCc4ccccc4)C3)cc2)cc1 (centres undefined) | -7 | -52 | 52 | 1 | -2
